KCNK9 inh = human KCNK9 channel inhibition | B-score at 10 µM | 310,000 tested, 1.2% active | AID 488922 | Q9NPC2 | HEK293 KCNK9, FluxOR thallium flux fluorescence; stronger effect = lower value;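 active means ratio B-score over 3 SD below the library mean, with starting fluorescence within 5 SD of its mean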;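 further: negative B-score means less thallium flux so channel inhibition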
Target sequence (Q9NPC2 whole entry, looked up): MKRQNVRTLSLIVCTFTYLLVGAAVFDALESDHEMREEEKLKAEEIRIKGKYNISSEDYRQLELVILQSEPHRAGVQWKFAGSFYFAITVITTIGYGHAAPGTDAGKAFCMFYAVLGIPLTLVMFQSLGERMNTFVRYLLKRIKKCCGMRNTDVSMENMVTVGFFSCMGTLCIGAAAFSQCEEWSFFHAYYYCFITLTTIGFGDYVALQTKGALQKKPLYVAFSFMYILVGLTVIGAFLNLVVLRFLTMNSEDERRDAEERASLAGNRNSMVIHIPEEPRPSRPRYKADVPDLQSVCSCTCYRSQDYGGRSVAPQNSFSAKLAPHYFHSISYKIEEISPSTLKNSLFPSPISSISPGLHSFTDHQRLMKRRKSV
KCNQ1 act = potentiates or activates the human KCNQ1 potassium channel | P51787 | 310,000 tested, 0.35% active | AID 2648 | CHO-K1 KCNQ1, thallium flux FluxOR fluorescence; stronger effect = higher value | B-score at 10 µM;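 active means fluorescence ratio B-score, a plate-corrected score, at least three library SD, with initial intensity B-score within 5 SD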
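System: Stable KCNQ1 CHO-K1 line | Incubation: 90 min dye loading and 20 min compound exposure, both at room temperature | Measure: Ratio B score | Medium: Assay buffer for compound exposure, DMSO matched across wells | Compound dosing: Single-concentration screen | Probe or stimulus: K+/Tl+ depolarizing stimulus | Measured by: Kinetic FluxOR fluorescence, 10 s baseline plus 110 s post-stimulus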
KCNQ1 block = blocks the human KCNQ1 potassium channel; P51787; CHO-K1 KCNQ1, FluxOR thallium flux fluorescence; stronger effect = higher value; B-score at 10 µM; 310,000 tested, 1.3% active;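 active means compounds whose thallium flux B-score, printed positive for inhibition, exceeds three library SD while starting fluorescence stays within three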;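 further: channel opened by potassium depolarization with thallium stimulus after 20 min compound exposure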
Kir21 block = inhibitors of mouse Kir2.1 inward-rectifier potassium channel; HEK293-Kir2.1, FluxOR thallium flux fluorescence; stronger effect = lower value; B-score at 10 µM; 310,000 tested, 0.85% active;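 active means fluorescence ratio B-score at or below minus 3 SD of library scores, with starting-brightness B-score within 2 SD, cut at about -4.2 in these data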;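 further: channel flux triggered by added potassium and thallium sulfate stimulus; B-score of peak minus minimum fluorescence over baseline after thallium stimulus; more negative B-score means stronger Kir2.1 block with less thallium influx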
hERG rescue = hERG (human) protection from proarrhythmic block | Q12809 | CHO-hERG, FluxOR thallium flux, dofetilide IC70 present | activation (rescue from dofetilide block), less the hit threshold, % at 10 µM | 310,000 tested, 0.51% active;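 active means activation above the mean of controls blocked by dofetilide plus 5 SD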;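 further: thallium influx through hERG after potassium depolarization seen as dye fluorescence rise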
KCNK3 block = human KCNK3 channel inhibition, primary screen | 340,000 tested, 0.84% active | CHO-KCNK3 thallium flux, FluxOR fluorescence; stronger effect = lower value | B-score at 10 µM | O14649;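 active means B-score under library mean minus 4 SD, starting fluorescence ratio at most library mean plus 5 SD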;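 further: more negative B-score means stronger inhibition of thallium flux through KCNK3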
KCNK3 confirm = confirmation of human KCNK3 two-pore domain potassium channel inhibitors; 2,400 tested, 99% active; shares compounds with KCNK3 block; ratio percent of control, % at 10 µM; CHO-KCNK3 thallium flux, FluxOR fluorescence; 0% buffer, 100% carvedilol maximal block;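 active means ratio percent of control, averaged over triplicates, above buffer control mean plus 5 SD, cut at about 64% in these data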;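 further: ratio is the fluorescence rise from min to max over baseline after thallium stimulus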
KCNK3 uninduced = activity in cells without induced KCNK3 expression | 2,400 tested, 40% active | non-induced KCNK3 parental cells, FluxOR thallium flux; stronger effect = lower value | thallium flux ratio (lower = more inhibition) at 10 µM | shares compounds with KCNK3 block;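 active means thallium flux ratio, averaged over three wells, more than 5 SD below the buffer control mean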;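 further: host cells are CHO cells without KCNK3 induction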
Numbers stand for hits; – = inactive; · = not tested or not shown. This is a sample that favours compounds with a hit; in the whole collection about 3.7% have one here.

SMILES	KCNK9 inh	KCNQ1 act	KCNQ1 block	Kir21 block	hERG rescue	KCNK3 block	KCNK3 confirm	KCNK3 uninduced
COc1cccc(NC(=O)c2cc3ccccc3o/c2=N\O)c1	–	–	–	–	–	-8.74	124.7	0.13
COc1ccc(CC(=O)N/N=C(\C)CC(=O)NCc2ccco2)cc1OC	–	–	–	–	–	–	·	·
CC(C)(CC(=O)c1ccccc1)CC(=O)c1ccccc1	·	·	·	·	·	–	·	·
O=S(=O)(c1cccc(COc2c(Cl)cccc2Cl)c1)N1CCOCC1	–	–	–	–	–	-9.49	120.3	–
OCc1c(OCc2cccc(F)c2)ccc2ccccc12	–	–	–	–	–	-9.5	97.3	–
Cc1nn(-c2nccs2)c2c1C(=O)CC(C)(C)C2Br (stereo not drawn)	·	·	·	·	·	–	·	·
O=C(O)c1ccc(NC2(C(=O)O)CCCC2)cc1	·	·	·	·	·	–	·	·
Cc1ccc2oc(=O)n(CCCOc3ccccc3C)c2c1	–	–	–	–	–	-10.9	120.7	0.142
COc1ccc(Cl)cc1NC(=O)CN(C)C(=O)c1cc2c(s1)CCC(C)C2 (stereo not drawn)	–	–	–	–	–	-8.8	107	–
Cc1ccc(NC(=O)c2ccc(C)cc2)cc1	–	–	–	–	–	–	·	·
CCn1c2ccccc2c2cc(/C=N/NC(=O)c3ccncc3)ccc21	–	–	–	–	–	-10.6	116.3	0.139
CCn1c2ccccc2c2cc(NC(=O)c3cc(C)on3)ccc21	–	–	–	–	–	-10.1	122.7	0.155
O=C(NCCSc1c[nH]c2ccccc12)c1c(F)cccc1F	–	–	–	–	–	-10.3	101.3	–
COc1ccc(Cl)cc1NC(=O)CN(C)CC(=O)Nc1ccccc1C(F)(F)F	–	–	–	–	–	-9.1	102	–
Cc1ccc(S(=O)(=O)Nc2ccc(N(C)S(=O)(=O)c3ccc(C)cc3)cc2)cc1	-7.02	–	–	–	–	–	85.7	–
Cc1cc(=O)oc2c(C)c(OCC(=O)c3ccccc3)ccc12	–	–	–	–	–	–	·	·
Cc1ccc2oc(-c3cccc(NC(=O)c4ccc(Br)o4)c3)nc2c1	–	–	–	–	–	-10.8	105.3	–
Cc1ccc(C)c(NS(=O)(=O)c2ccc3[nH]c(=O)oc3c2)c1	–	–	–	–	–	–	·	·
CCCNC(=O)c1c(N)n(-c2cc(OC)cc(OC)c2)c2nc3ccccc3nc12	–	–	–	–	–	-9.18	125.0	–
O=C(c1ccco1)N1CCCN(Cc2nc(-c3ccc4c(c3)OCO4)no2)CC1	–	–	–	–	–	–	·	·
CCOC(=O)CN1C(=O)Nc2ccc(Br)cc2C1c1ccccc1 (stereo not drawn)	–	–	–	–	–	–	·	·
Cc1ccc2c(C)c(C(=O)N3CCN(c4ncccn4)CC3)oc2c1C	-6.73	–	–	–	–	-9.12	69.3	–
